In ChEMBL document CHEMBL5029154, “Design, Synthesis, and Biological Evaluation of Organic Nitrite (NO2-) Donors as Potential Anticerebral Ischemia Agents” (J Med Chem, 2021):
Active and inactive are the calls of the source. The calls are words filed in the database; no cut-off is given here.

Columns and labels:
Cortical neurone [1] = assay: Neuroprotective activity against in OGD/R-induced Sprague-Dawley rat cortical neuron injury assessed as cell viability pretreated at 1.8 uM for 24 hrs followed by subjected to OGD for 2 hrs measured after 24 hrs under normoxic condition; type: functional, tissue-based
Procedure, shortened: (§1)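 Cortical neurons were isolated from SD rat cortex by enzymatic digestion, plated on poly-lysine in 10% FBS DMEM, and pretreated 24 h at 1.8 μM in basal medium with 2% B27. OGD was run in glucose/FBS-free DMEM under 1% O₂, followed by 24 h reoxygenation in 10% FBS DMEM. Viability was read by MTT; apoptosis was also assessed. Three independent experiments.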

[2] = Stability of the compound under dark condition at 200 uM measured after 24 hrs by HPLC analysis; type: physicochemical
[3] = Stability of the compound in rat plasma assessed as half life at 200 uM measured after 24 hrs by HPLC analysis; type: ADME, cell-free
[4] = GSH reactivity assessed as reaction rate measured at 4 equiv of GSH upto 24 hrs by HPLC analysis; type: ADME
[5] = GSH reactivity assessed as reaction rate measured at 8 equiv of GSH upto 24 hrs by HPLC analysis; type: ADME
[6] = GSH reactivity assessed as reaction rate measured at 32 equiv of GSH upto 24 hrs by HPLC analysis; type: ADME
[7] = Drug metabolism in Sprague-Dawley rat assessed as peak nitrite release in plasma at 10 mg/kg, iv measured upto 120 mins by ion chromatography; type: ADME, organism-based; settings: in vivo, 2 h
Procedure, shortened: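 Male SD rats (N = 3/group) received a single iv dose. Plasma was sampled at 2, 5, 15, 30, 60, 90 and 120 min. Nitrite was quantified by ion chromatography. Values are mean ± SD.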

[8] = Neuroprotective activity against in OGD/R-induced rat primary cortical neuron apoptosis assessed as viable cells pretreated at 1.8 uM for 24 hrs followed by subjected to OGD for 2 hrs measured after 24 hrs under normoxic condition by PI/FITC-H staining based flow cytometry (reference value: 31.55%); type: functional; settings: Cortical neurone, read-out: Activity; procedure, shortened: as §1
[9] = Neuroprotective activity against in OGD/R-induced rat cortical neuron apoptosis assessed as necrotic cells pretreated at 1.8 uM for 24 hrs followed by subjected to OGD for 2 hrs measured after 24 hrs under normoxic condition by PI/FITC-H staining based flow cytometry (reference value: 3.68%); type: functional, Cortical neurone
Cortical neurone [10] = assay: Neuroprotective activity against in OGD/R-induced rat cortical neuron cytotoxicity assessed as decrease in cell viability pretreated at 1.8 uM for 24 hrs followed by subjected to OGD for 2 hrs measured after 24 hrs under normoxic condition i n presence of ML385 by MTT assay; type: functional, tissue-based; procedure, shortened: as §1
Cortical neurone [11] = assay: Induction of NQO1 mRNA transcript level in OGD/R-induced rat primary cortical neuron pretreated at 1.8 uM for 24 hrs followed by subjected to OGD for 2 hrs measured after 24 hrs under normoxic condition by RT-qPCR analysis; type: functional, tissue-based
Procedure, shortened: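 Primary rat cortical neurons were pretreated with 1.8 μM compound for 24 h, given 2 h OGD, then 24 h normoxic culture. Nrf2, HO-1 and NQO1 mRNA were measured by RT-qPCR. Cytoplasmic and nuclear protein (30 μg/lane) were blotted for Nrf2, with lamin A and β-actin as references, and quantified by densitometry as the nuclear:cytoplasmic ratio. Three independent experiments, mean ± SD.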

Cortical neurone [12] = assay: Neuroprotective activity against in OGD/R-induced rat cortical neuron cytotoxicity assessed as activation of NO/cGMP/PKG pathway by measuring increase in PKG expression pretreated at 1.8 uM for 24 hrs followed by subjected to OGD for 2 hrs measured after 24 hrs under normoxic condition in presence of NS2028 by Western blot analysis; type: functional, tissue-based
Rattus norvegicus [13] = assay: Neuroprotective activity against middle cerebral artery occlusion-induced ischemia-reperfusion injury Sprague-Dawley rat model assessed as decrease in cerebral edema degree at 95 to 9500 microg/kg, iv pretreated for 2 hrs followed by reperfusion measured after 24 hrs; type: functional, organism-based; settings: dose 95-9500 µg/kg
Procedure, shortened: (§2)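 Male SD rats (N = 8/group) were dosed iv at 95, 950 or 9500 μg/kg 2 h before 2 h MCAO (nylon suture, chloral hydrate anesthesia), then reperfused. Where used, PTIO 1 mg/kg iv was given 30 min before compound. At 24 h, blinded assessment covered Longa deficit score, TTC-stained 2 mm sections (infarct area/whole area), and edema by wet/dry weight.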

Rattus norvegicus [14] = assay: Neuroprotective activity against middle cerebral artery occlusion-induced ischemia-reperfusion injury Sprague-Dawley rat model assessed as decrease in neurologic deficit scores at 95 to 9500 microg/kg, iv pretreated for 2 hrs followed by reperfusion measured after 24 hrs; type: functional, organism-based; settings: dose 95-9500 µg/kg; procedure, shortened: as §2
[15] = Toxicity in Sprague-Dawley rat assessed as effect on blood pressure at 950 microg/kg, iv measured upto 24 hrs; type: organism-based; settings: in vivo, 0.95 mg/kg, dose 950 µg/kg
Procedure, shortened: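 Male Sprague-Dawley rats (12 weeks, 200−220 g, SPF housing, free chow and water) received a single iv tail-vein injection of test compound or vehicle control, n = 3 per group, followed by blood pressure measurement.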

Rattus norvegicus [16] = assay: Neuroprotective activity against middle cerebral artery occlusion-induced ischemia-reperfusion injury Sprague-Dawley rat model assessed as decrease in neurologic deficit scores at 95 to 9500 microg/kg, iv treated immediately reperfusion measured after 24 hrs; type: functional, organism-based; settings: dose 95-9500 µg/kg
Procedure, shortened: (§3)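 Male SD rats (12 weeks, 200–220 g; N = 8/group) underwent MCAO under […] (350 mg/kg) using a nylon intraluminal suture for 2 h, then reperfusion. Compound (95, 950 or 9500 μg/kg) was given iv immediately after reperfusion; where used, PTIO 1 mg/kg iv was given 30 min before. At 24 h, blinded scoring covered Longa neurological deficit, TTC infarct area/whole area, and edema from wet/dry brain weight (105 °C, 24 h).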

Rattus norvegicus [17] = assay: Neuroprotective activity against middle cerebral artery occlusion-induced ischemia-reperfusion injury Sprague-Dawley rat model assessed as decrease in neurologic deficit scores at 95 to 9500 microg/kg, iv treated immediately reperfusion in presence of PTIO measured after 24 hrs; type: functional, organism-based; settings: dose 95-9500 µg/kg; procedure, shortened: as §3
Rattus norvegicus [18] = assay: In vivo activation of Nrf2 middle cerebral artery occlusion-induced ischemia-reperfusion injury Sprague-Dawley rat model assessed as phosphorylation at 950 microg/kg, iv treated immediately reperfusion measured after 24 hrs; type: functional, organism-based; settings: dose 950.0 µg/kg
Procedure, shortened: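 Paraffin sections (3 μm) from MCAO rats were immunostained with anti-phospho-Nrf2 (1:100) and DAB, then scored blinded by average optical density over five fields per sample.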

HUVEC [19] = assay: Angiogenesis activity in HUVEC cells assessed as increase in tube formation at 1.8 uM measured after 8 hrs by inverted microscopy; type: functional, cell-based; settings: Homo sapiens
Procedure, shortened: (§4)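 Early-passage HUVECs (passages 2–6), grown in DMEM with 10% FBS, glutamine, pyruvate and antibiotics, were seeded at 8 × 10⁴ cells/well on Matrigel. They were exposed to vehicle or compound for 8 h at 37 °C, 5% CO₂. Tubes were counted under an inverted microscope.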

HUVEC [20] = assay: Angiogenesis activity in HUVEC cells assessed as increase in tube formation at 1.8 uM measured after 8 hrs in presence of NS2028 by inverted microscopy; type: functional, cell-based; settings: Homo sapiens; procedure, shortened: as §4
Rattus norvegicus [21] = assay: (§5) Neuroprotective activity against middle cerebral artery occlusion-induced ischemia-reperfusion injury Sprague-Dawley rat model assessed as increase in CD31 expression in cerebral ischemic penumbra at 95 to 950 microg/kg, iv treated immediately reperfusion measured after 24 hrs by immunofluoresence assay; type: functional, organism-based; settings: dose 95-950 µg/kg
Rattus norvegicus [22] = assay: as §5, with “hrs in presence of PTIO” for “hrs”; type: functional, organism-based; settings: dose 95-950 µg/kg

Stability [2]: Stable | half-life at 200 µM [3]: 5.3 h | Activity [4]: 0.0299 h⁻¹ | Activity [5]: 0.0363 h⁻¹ | Activity [6]: 0.056 h⁻¹ | Drug metabolism [7]: Metabolite_Detected
Structure (SMILES): O=C(/C(=C/c1ccccc1)C[N+](=O)[O-])c1ccccc1
Activity (Cortical neurone [1]): Active | viability at 1.8 µM [8]: 69.8% | Activity [9]: 1.28% | Activity (Cortical neurone [10]): Active | Activity (Cortical neurone [11]): Active | Activity (Cortical neurone [12]): inactive | Activity (Rattus norvegicus [13]): Active | Activity (Rattus norvegicus [14]): Active | Activity [15]: Non-Toxic | Activity (Rattus norvegicus [16]): Active | Activity (Rattus norvegicus [17]): inactive | Activity (Rattus norvegicus [18]): Active | Activity (HUVEC [19]): Active | Activity (HUVEC [20]): inactive | Activity (Rattus norvegicus [21]): Active | Activity (Rattus norvegicus [22]): inactive
